Consider one compound from ChEMBL document CHEMBL1687733, “Topoisomerase I gene mutations at F270 in the large subunit and N184 in the small subunit contribute to the resistance mechanism of the unicellular parasite Leishmania donovani towards 3,3'-diindolylmethane” (Antimicrob Agents Chemother, 2009).

Data set [1] relates to T1, Leishmania donovani [K430N].
T1 sequence (whole entry): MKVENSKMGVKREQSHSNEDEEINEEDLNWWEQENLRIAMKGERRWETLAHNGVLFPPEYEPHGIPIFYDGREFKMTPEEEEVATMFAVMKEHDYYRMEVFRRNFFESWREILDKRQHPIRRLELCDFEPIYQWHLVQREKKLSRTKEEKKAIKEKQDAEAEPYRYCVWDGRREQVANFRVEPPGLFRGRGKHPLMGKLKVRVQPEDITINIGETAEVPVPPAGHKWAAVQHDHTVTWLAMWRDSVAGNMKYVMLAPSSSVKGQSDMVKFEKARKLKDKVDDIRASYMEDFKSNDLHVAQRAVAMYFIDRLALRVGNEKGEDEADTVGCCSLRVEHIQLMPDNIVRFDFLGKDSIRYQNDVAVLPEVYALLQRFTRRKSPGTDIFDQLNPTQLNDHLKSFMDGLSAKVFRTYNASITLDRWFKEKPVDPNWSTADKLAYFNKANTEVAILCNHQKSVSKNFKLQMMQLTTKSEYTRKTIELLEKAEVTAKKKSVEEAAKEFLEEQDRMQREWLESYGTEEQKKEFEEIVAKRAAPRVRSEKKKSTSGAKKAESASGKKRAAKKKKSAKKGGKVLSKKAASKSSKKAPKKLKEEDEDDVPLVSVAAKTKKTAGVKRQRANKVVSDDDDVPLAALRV
Description: Inhibition of recombinant drug-resistant Leishmania donovani LdDR50 topoisomerase 1b wild type small subunit and large subunit K430N mutant-mediated relaxation of supercoiled pBluescript SK(+) DNA at up to 50 uM after 30 mins using ethidium bromide staining. The method, boiled down:
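Reconstituted recombinant enzyme (30 fmol) with 90 fmol supercoiled pBluescript SK(+) DNA (3:1 DNA:enzyme), 30 min at 37°C with DIM (1–50 μM for fully mutant enzyme; 10 μM for single-site mutants); 4% DMSO vehicle control. Products on 1% agarose, ethidium bromide (0.5 μg/ml) stained; supercoiled monomer band quantified.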

For data set [2], the system named is Leishmania donovani. Description: Drug uptake in wild type Leishmania donovani AG83 at 20 uM after 30 mins by spectrophotometric analysis. The note with it: in vivo, 0.5 h. Format: ADME, organism-based. The gist of the method: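 Log-phase promastigotes at 3 × 10^7 cells/ml with 20 μM DIM at 22°C; aliquots at 1, 5, 10, 20 and 30 min washed three times in ice-cold PBS pH 7.4 with 0.01 N HCl, sonicated. Cell-associated DIM quantified by equilibrium dialysis and absorbance at 280 nm; three experiments in duplicate.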

In a further data set the target is DNA topoisomerase I (Leishmania donovani (strain BPK282A1), UniProt E9BRC0, F270L/K430N). Description: Binding affinity to recombinant drug-resistant Leishmania donovani LdDR50 topoisomerase 1b large subunit F270L, K430N mutant after 24 hrs by equilibrium dialysis method. The method, boiled down: (§1)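 Recombinant His-tagged subunits expressed in E. coli BL21(DE3) pLysS, purified on Ni-NTA then phosphocellulose, reconstituted 1:1. Enzyme 200 μM with DIM 1–20 μM in 20 mM Tris-HCl pH 7.5, 50 mM NaCl, 10 mM MgCl2 for 30 min at 37°C, then dialysed (12–14 kDa cutoff) 24 h at 25°C. Free DIM measured by absorbance (ε 6.6 × 10^4 M−1); KD from saturation plot.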

Data set [3] relates to Leishmania donovani. Description: Antimicrobial activity against wild type Leishmania donovani AG83 transfected with drug-resistant Leishmania donovani LdDR50 topoisomerase 1 F270Lmutant in large subunit assessed as inhibition of parasite growth at 20 uM after 24 hrs by MTT assay. Format: functional. As to conditions: AG83, 24 h. The method, boiled down:
(§2)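 WT promastigotes transfected by electroporation with mutant large-subunit (pXG-HYG, hygromycin selection) and/or small-subunit (pXG-GFP2+, G418 selection) topoisomerase I genes. Grown with DIM 1–20 μM for 24 h; MTT read-out, growth as % of optical density of untreated WT parasites.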

Data set [4] has as its system Leishmania donovani. The data set can be described thus: Antimicrobial activity against wild type Leishmania donovani AG83 transfected with drug-resistant Leishmania donovani LdDR50 topoisomerase 1 F270L, K430N mutant in large subunit and N184S mutant in small subunit assessed as inhibition of parasite growth at 20 uM after 24 hrs by MTT assay. Format: functional, organism-based. The gist of the method: as §2
Background: Tetrazolium dyes change colour on reduction, which living cells bring about.

Data set [5] concerns Leishmania donovani. Description: Antimicrobial activity against wild type Leishmania donovani AG83 transfected with drug-resistant Leishmania donovani LdDR50 topoisomerase 1 F270L, K430N mutant in large subunit assessed as inhibition of parasite growth at 20 uM after 24 hrs by MTT assay. As to conditions: AG83, 24 h. The class given is functional. The gist of the method: as §2

Data set [6] concerns Leishmania donovani. Description: Antimicrobial activity against wild type Leishmania donovani AG83 transfected with drug-resistant Leishmania donovani LdDR50 topoisomerase 1 wild type large subunit and N184S mutant in small subunit assessed as inhibition of parasite growth at 20 uM after 24 hrs by MTT assay. The class given is functional. As to conditions: AG83, 24 h. The method, boiled down:
as §2

In data set [7] the test system is Leishmania donovani. The data set can be described thus: Ratio of KD for drug-resistant Leishmania donovani LdDR50 topoisomerase 1b to KD for wild type Leishmania donovani AG83 topoisomerase 1b.
A short description of data set [8]: Binding affinity to recombinant drug-resistant Leishmania donovani LdDR50 topoisomerase 1b large subunit F270L, K430N mutant and small subunit N184S mutant after 24 hrs by equilibrium dialysis method. The method, boiled down: as §1
Data set [9] deals with Leishmania donovani. The data set can be described thus: Antimicrobial activity against wild type Leishmania donovani AG83 transfected with drug-resistant Leishmania donovani LdDR50 topoisomerase 1 K430N mutant in large subunit and wild type small subunit assessed as inhibition of parasite growth at 20 uM after 24 hrs by MTT assay. The class given is functional. As to conditions: AG83, 24 h. The method, boiled down:
as §2

The nature of data set [10]: Binding affinity to Leishmania donovani small subunit of topoisomerase 1b.
Data set [11] deals with T2, DNA topoisomerase type IB small subunit (Leishmania donovani (strain BPK282A1)), E9B7X3 [N184S].
T2 sequence (whole entry): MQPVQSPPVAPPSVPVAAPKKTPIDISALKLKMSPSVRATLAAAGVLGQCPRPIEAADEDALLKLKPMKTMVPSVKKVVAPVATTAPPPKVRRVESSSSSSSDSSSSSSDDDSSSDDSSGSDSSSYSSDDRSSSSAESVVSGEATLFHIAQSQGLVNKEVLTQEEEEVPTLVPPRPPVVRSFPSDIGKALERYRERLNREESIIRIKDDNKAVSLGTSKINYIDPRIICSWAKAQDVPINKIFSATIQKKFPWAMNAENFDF
The data set can be described thus: Effect on recombinant drug-resistant Leishmania donovani LdDR50 topoisomerase 1b small subunit N184S mutant-mediated cleavage of 25-mer duplex oligonucleotide at 20 uM after 30 mins by PAGE analysis. The method, boiled down:
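5′-32P-labelled 25-mer duplex (10 nM) incubated with reconstituted mutant enzyme (0.2 μM, 20-fold molar excess) and DIM 5–20 μM for 30 min (Methods 37°C; legend 23°C). Stopped with SDS, trypsin-treated, resolved on 12% denaturing polyacrylamide-urea gel; cleaved 12-mer detected by autoradiography.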

In data set [12] the test system is Leishmania donovani. The data set can be described thus: Inhibition of recombinant wild type Leishmania donovani AG83 topoisomerase 1b-mediated relaxation of supercoiled pBluescript SK(+) DNA at 10 uM after 30 mins using ethidium bromide staining. The gist of the method: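 Recombinant L and S subunits (E. coli, Ni-NTA then phosphocellulose) were reconstituted at a 1:1 molar ratio and dialysed 12 h at 4°C in 50 mM K-phosphate pH 7.5. Enzyme (30 fmol) acted on 90 fmol supercoiled pBS SK(+) for 30 min at 37°C, with DIM or 4% DMSO. Products ran on 1% agarose with ethidium bromide (0.5 μg/ml), and the supercoiled band was quantified.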

The source made the active and inactive calls.

As usually defined, the inhibition is the drop in the measured response relative to a control, in per cent. The Kd is a measure of binding affinity in units of concentration. Consider `c1ccc2c(Cc3c[nH]c4ccccc34)c[nH]c2c1` [ARUNDINE], for which the inhibition entry (in data set [1]; in the data set with Leishmania donovani [12]) was “Active” in each case. Besides, the Drug uptake result in the data set with Leishmania donovani [2] is recorded as “Active”. Besides, the equilibrium dissociation constant (Kd) on DNA topoisomerase I was 760 µM; in data set [8] it was 240 µM; in data set [10], 0.05 µM. Further, the inhibition at 20 µM in the data set on Leishmania donovani [3] is 34%; in the data set with Leishmania donovani [5], 34%; in the data set with Leishmania donovani [6], 91%; in the data set with Leishmania donovani [9], 94%. The result with Leishmania donovani [4] was inactive. In the data set on Leishmania donovani [7], the Ratio stood at 25000. Besides, the outcome in [11] was Active.
